Measured values: ChEMBL document CHEMBL2375320, “Synthesis and antimicrobial activity of polyhalo isophthalonitrile derivatives” (2013)
Converted amounts (≈) assume the structure as drawn. The source made the active and inactive calls. No cut-off for these calls is given here.

Tests used:
Assay type in all cases: functional
[1] = tested on: Candida albicans; experiment: Antifungal activity against Candida albicans ATCC 10231 assessed as growth inhibition at 1000 ug/mL after 72 hrs by disk diffusion method; details: for zone of inhibition at 1000 µg/mL: ATCC 10231, 72 h, read-out: IZ
How it was run: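 Candida grown and kept on Sabouraud glucose agar plates. Compounds screened at a fixed 1000 µg/mL, with fluconazole as positive control. Plates incubated at 26 °C for 72 h, then zones of inhibition measured in mm.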

[2] = tested on: Candida albicans; experiment: Antifungal activity against Candida albicans ATCC 10231 assessed as growth inhibition after 24 hrs by microbroth dilution method
How it was run: (§1)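 Tube dilution: each compound or positive control (norfloxacin, fluconazole) prepared in DMSO at 11 concentrations from 0.98 to 1000 µg/mL. Inoculum and sterile water added to tubes each holding 1 mL of compound solution. Tubes incubated 24 h and inspected for turbidity. MIC is the lowest concentration with no visible growth. Run in triplicate.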

[3] = tested on: Escherichia coli; experiment: Antibacterial activity against Escherichia coli ATCC 8099 assessed as growth inhibition at 1000 ug/mL after 24 hrs by disk diffusion method
[4] = tested on: Bacillus cereus; experiment: Antibacterial activity against Bacillus cereus ATCC 14579 assessed as growth inhibition at 1000 ug/mL after 24 hrs by disk diffusion method; details: for zone of inhibition at 1000 µg/mL: ATCC 14579, 24 h, read-out: IZ
[5] = tested on: Staphylococcus aureus; experiment: Antibacterial activity against Staphylococcus aureus ATCC 6538 assessed as growth inhibition after 24 hrs by microbroth dilution method; details: ATCC 6538, 24 h; how it was run: as §1
[6] = tested on: Staphylococcus aureus; experiment: Antibacterial activity against Staphylococcus aureus ATCC 6538 assessed as growth inhibition at 1000 ug/mL after 24 hrs by disk diffusion method; details: for zone of inhibition at 1000 µg/mL: ATCC 6538, 24 h, read-out: IZ
[7] = tested on: Bacillus cereus; experiment: Antibacterial activity against Bacillus cereus ATCC 14579 assessed as growth inhibition after 24 hrs by microbroth dilution method; details: ATCC 14579, 24 h; how it was run: as §1
[8] = tested on: Pseudomonas aeruginosa; experiment: Antibacterial activity against Pseudomonas aeruginosa ATCC 15442 assessed as growth inhibition at 1000 ug/mL after 24 hrs by disk diffusion method; details: for zone of inhibition at 1000 µg/mL: ATCC 15442, 24 h, read-out: IZ

Compound	zone of inhibition at 1000 µg/mL [1] [mm]	MIC ([2]; ATCC 10231, 24 h) [µg/mL]	inhibition zone (IZ) [3]	zone of inhibition at 1000 µg/mL [4] [mm]	MIC [5] [µg/mL]	zone of inhibition at 1000 µg/mL [6] [mm]	MIC [7] [µg/mL]	zone of inhibition at 1000 µg/mL [8] [mm]	inhibition zone (IZ) [8]	inhibition zone (IZ) [1]	inhibition zone (IZ) [4]	inhibition zone (IZ) [6]	zone of inhibition at 1000 µg/mL ([3]; ATCC 8099, 24 h, read-out: IZ) [mm]	MIC [2]
N#Cc1c(F)c(F)c(Nc2ccccc2)c(C#N)c1F	17.3	3.9 (≈ 14.3 µM)	inactive	17.8	3.3 (≈ 12.1 µM)	23	6.8 (≈ 24.9 µM)	8	–	–	–	–	–	–
N#Cc1c(Cl)c(Cl)c(Sc2ccccc2)c(C#N)c1Cl	6.8	> 500	inactive	7	250 (≈ 736 µM)	7.3	> 1000	–	inactive	–	–	–	–	–
N#Cc1c(N)c(Cl)c(Cl)c(C#N)c1Cl	–	–	inactive	–	–	–	–	–	inactive	inactive	inactive	inactive	–	–
CCCSc1c(Cl)c(N)c(C#N)c(F)c1C#N	–	> 500	inactive	7.6	1.6 (≈ 5.93 µM)	8.5	> 1000	–	inactive	–	–	–	–	–
CCn1cc(C(=O)O)c(=O)c2cc(F)c(N3CCNCC3)cc21 [NORFLOXACIN]	–	–	–	15.2	0.5 (≈ 1.57 µM)	19.9	0.5 (≈ 1.57 µM)	18	–	–	–	–	31	–
N#Cc1c(F)c(F)c(NCc2ccccc2)c(C#N)c1F	11.6	10.4 (≈ 36.2 µM)	inactive	18.1	1.3 (≈ 4.53 µM)	19.3	3.9 (≈ 13.6 µM)	–	inactive	–	–	–	–	–
CN(C)CCCNc1c(Cl)c(N)c(C#N)c(F)c1C#N	–	–	inactive	15	–	14.2	–	–	inactive	–	–	–	–	–
N#Cc1c(F)c(F)c(Nc2ccc(Cl)cc2)c(C#N)c1F	13.3	2.3 (≈ 7.48 µM)	inactive	16.7	1.5 (≈ 4.88 µM)	19.8	31.3 (≈ 102 µM)	7.8	–	–	–	–	–	–
COc1ccc(Nc2c(Cl)c(F)c(C#N)c(F)c2C#N)cc1	–	–	inactive	6.8	–	–	–	–	inactive	inactive	–	inactive	–	–
N#Cc1c(N)c(Cl)c(N2CCCCC2)c(C#N)c1N1CCCCC1	–	–	inactive	–	–	–	–	–	inactive	–	inactive	inactive	–	–
N#Cc1c(F)c(Cl)c(F)c(C#N)c1F	–	–	inactive	–	–	–	–	–	inactive	inactive	inactive	inactive	–	–
N#Cc1c(F)c(Cl)c(Nc2ccccc2)c(C#N)c1F	13.6	0.5 (≈ 1.73 µM)	inactive	14.6	3.9 (≈ 13.5 µM)	13	125 (≈ 432 µM)	7.5	–	–	–	–	–	–
OC(Cn1cncn1)(Cn1cncn1)c1ccc(F)cc1F [FLUCONAZOLE]	22.5	1 (≈ 3.27 µM)	–	–	–	–	–	–	–	–	–	–	–	–
N#Cc1c(Cl)c(Cl)c(Nc2ccccc2)c(C#N)c1Cl	15.3	–	inactive	–	–	–	–	–	inactive	–	inactive	inactive	–	–
N#Cc1c(F)c(Cl)c(Nc2ccc(Cl)cc2)c(C#N)c1F	–	–	inactive	12.2	26 (≈ 80.2 µM)	10.7	417 (≈ 1290 µM)	7.6	–	inactive	–	–	–	inactive
N#Cc1c(Sc2ccccc2)c(F)c(Sc2ccccc2)c(C#N)c1Sc1ccccc1	–	–	inactive	9.8	–	–	–	–	inactive	inactive	–	inactive	–	–
